S1P3 agonist – S1P3 (human) receptor agonism. 0.1% of 60,000 active. activation, % at 4.5 µM. S1P3 NFAT-BLA reporter cells, FRET ratio; relative to 1 µM S1P, basal subtracted. Q99500;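 active means activation above the screen-wide mean plus 3 SD, cut at about 4.5% in these data, passing the limit was not always enough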
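Assay system: stable CHO line with human S1P3, Gα16, NFAT-BLA reporter; Detection: FRET β-lactamase substrate fluorescence, excitation 405 nm, 460/535 nm emission ratio, background-subtracted; Read-out: percent activation versus median 1 µM S1P response, basal-subtracted, per plate; Incubation: cells plated overnight, compound 4 h 37 °C, substrate 2 h RT.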
S1P1 ag pot – S1P1 (human) agonism or agonism potentiation; P21453; S1P1 CRE-bla cells, forskolin, beta-lactamase FRET, potentiator mode; S1P1 agonist co-added at EC20, 2 nM; 100% = saturating reference agonist, 0% = basal; activation, % at 9.5 µM; 0.57% of 56,000 active; AID 449;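 active means activation above a cutoff set at the mean activation of all tested compounds plus 3 SD, cut at about 54% in these data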;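 further: forskolin at 4 µM as EC80 and the EC20 agonist is SEW2871; 100% = SEW2871 at its EC100 plus forskolin at EC80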
Target sequence (P21453 whole entry, looked up): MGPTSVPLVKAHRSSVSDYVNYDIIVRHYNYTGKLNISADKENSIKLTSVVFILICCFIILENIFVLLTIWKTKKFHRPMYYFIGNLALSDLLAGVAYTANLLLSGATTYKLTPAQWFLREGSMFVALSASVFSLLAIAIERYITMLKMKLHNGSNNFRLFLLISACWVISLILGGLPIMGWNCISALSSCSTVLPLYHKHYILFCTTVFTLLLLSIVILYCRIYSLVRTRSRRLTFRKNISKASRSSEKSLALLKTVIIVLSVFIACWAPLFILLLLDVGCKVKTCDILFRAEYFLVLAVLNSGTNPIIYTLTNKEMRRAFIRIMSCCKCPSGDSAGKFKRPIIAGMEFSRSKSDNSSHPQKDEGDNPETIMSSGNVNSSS
D1 mod – D1 dopamine receptor (human) allosteric modulation | P21728 | 5.9% of 58,000 active | HEK293 D1, CRE-luciferase, dopamine EC30 potentiation; actives deviate in either direction | B-score at 10 µM;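 active means luminescence count or its row- and column-corrected plate score outside the 99.7% band of the plate's sample wells, on either side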
M1 ag – M1 muscarinic receptor agonism | CHO-M1 cells, Fluo-4 calcium fluorescence, agonist mode; active compounds read high | B-score at 10 µM | 3% of 64,000 active | AID 626;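 active means fluorescence rise, raw or as B-score row- and column-corrected plate score, outside the 99.7% band of its plate's samples, either direction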
M1 antag – M1 muscarinic receptor (rat) antagonism; CHO-M1 cells, Fluo-4 calcium, ACh EC80 antagonist mode; active compounds read low; B-score at 10 µM; 3.4% of 64,000 active;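 active means calcium fluorescence response, raw or row-and-column corrected B-score, differing from the plate sample mean either way at a set confidence level, mostly lower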
Active calls of the source: *; . = no result shown. The list is not random: actives were taken first. Their share in the collection is about 11%.

SMILES	S1P3 agonist	S1P1 ag pot	D1 mod	M1 ag	M1 antag
c1ccc(-c2nnc(N3CCOCC3)nc2-c2ccccc2)cc1	31.2*	8.1	3.05	0.488	-0.974
Cc1c(Cl)ccc2c1NC(=O)C21NC(CCC(N)=O)[C@H]2C(=O)N(c3ccc(Cl)cc3)C(=O)[C@H]21 (stereo not given in full)	-0.8	1.0	-0.474	0.422	1.81*
CC(C)N1CCc2c(sc(N)c2C#N)C1	-1.7	-9.8	-0.377	13.4	0.0839
CC(=O)Oc1ccc(CCC(C)OC(C)=O)cc1 (stereo not given)	-2.1	-15.2	-0.0663	0.099	0.483
O=C(Nc1nc2ccccc2[nH]1)c1ccccc1F	-1.0	-0.2	-7.94*	-0.82	0.191
CCc1ccc(S(=O)(=O)NCCc2csc(-c3ccccc3)n2)s1	0.0	64.7*	-0.382	-1.86	-0.592
CCc1nn(CC(=O)NCCCN(CC)Cc2ccccc2)c(=O)c2cc3sccc3n12	-0.8	21.4	-4.58*	0.325	-0.317
N#Cc1c(/N=C/c2cccs2)sc2c1CCCCC2	-0.5	9.0	-3.58*	-0.168	0.37
CCCCCCn1c(SCC(C)C)nc2c1c(=O)[nH]c(=O)n2C	0.0	8.2	27.2*	-0.409	0.846
Cc1cc(C)c2nc(Nc3nc(C)cc(=O)[nH]3)nc(C)c2c1	0.7	-228.3	-3.64*	0.358	-1.95
O=C(CN1C(=O)NC2(CCc3ccccc32)C1=O)Nc1cc(C(F)(F)F)ccc1N1CCOCC1 (stereo not given)	0.8	0.7	.	-0.0554	0.0581
CCc1nc(SCC(N)=O)c2c(=O)n(C)c(=O)n(C)c2n1	-0.5	-3.6	0.194	0.428	-0.0957
c1ccc(-c2ccc(-c3ccccn3)nn2)nc1	-0.2	-1.5	-8.69*	-0.288	-0.647
CCOC(=O)CCn1cc(F)c(=O)n(Cc2ccccc2)c1=O	-1.0	-0.3	0.0798	-0.729	0.855
O=C(NCc1ccco1)c1cc2ccc(O)cc2oc1=O	12.0*	-154.1	-0.241	1.83	1.08
O=C(Cn1nnc(-c2ccccc2F)n1)Nc1ccc(S(=O)(=O)NC2CCCC2)cc1	-0.2	7.3	-0.254	.	.
N#Cc1c(N)nc2c(c1-c1ccccc1)CCCC2	1.2	-38.3	.	-0.0623	0.105
CC(=O)OCCOc1nc(N(C)C)nc(N(C)C)n1	-1.0	-15.3	0.187	0.25	0.277
COc1ccc(-c2nc(-c3ccncc3)no2)cc1OC	0.8	106.5*	.	1.21	0.401
C=CCn1c(=O)c(C#N)cc2c(=O)n3ccccc3nc21	5.2*	-80.3	-0.2	-0.00428	-0.856
Cc1cccc(N(C)S(=O)(=O)c2ccc3[nH]c(=O)c(=O)[nH]c3c2)c1	-0.7	-1.5	-0.742	-1.76	0.04
Cc1ccc(Nc2nc(N3CCOCC3)c3ccccc3n2)cc1	-0.6	18.1	-5.8*	2.51	0.242
CCCOCCOC(=O)C1=C(C)NC(=O)NC1c1cc(Cl)c(O)c(OC)c1 (stereo not given)	-1.3	1.6	-0.185	0.34	1.04
Cc1ccc(NC(=O)C2CC=CCC2C(=O)N2CCCCC2)cc1 (stereo not given)	1.1	-0.2	0.348	0.697	-0.161
CCOC(=O)c1ccc(NC(=O)C2CC2)cc1	-1.4	-16.3	-0.488	-0.462	0.951
SMILES	S1P3 agonist	S1P1 ag pot	D1 mod	M1 ag	M1 antag
Cc1cc(C)n(-c2nc(NCCO)c3c4c(sc3n2)CCCC4)n1	27.9*	-68.5	0.0259	-0.962	0.0613
Cc1ccc(-c2cc(-c3ccc(Cl)cc3)c(C#N)c(N)n2)o1	5.9*	-215.7	4.11	-0.00465	2.39e-06
Cc1nc(NC2=NCN(Cc3cccnc3)CN2)nc2ccccc12	-0.1	-4.7	.	0.781	-10.7*
CCSc1nnc(-c2ccc(Cl)cc2Cl)o1	0.1	.	0.39	0.0702	1.97*
CC1CC(C)CN(CCCNC(=O)Cc2c(C(=O)O)[nH]c3ccccc23)C1 (stereo not given)	.	.	0.303	0.11	-0.0766
CCCCCCn1c(N2CCC(C)CC2)nc2c1c(=O)[nH]c(=O)n2C	-0.4	4.3	17.9*	-1.45	-0.403
CCCCS(=O)(=O)/C=C\C1C2C=CC(C2)C1S(=O)(=O)CCCC (stereo not given)	-1.1	-17.3	-0.216	-0.018	0.216
CCCCSc1nnc2nc(C)cc(C)n12	0.1	-7.3	-0.129	1.14	0.516
CSc1nnc2c(n1)OC(C1CC=C(C)CC1)Nc1ccccc1-2 (stereo not given)	-1.1	5.7	0.152	-0.73	0.00581
O=C(Nc1nc(-c2ccc(Cl)s2)cs1)c1ccncc1	-1.1	125.6*	-2.28	-0.785	0.229
Cc1occc1C(=O)N1CCN(c2ccc(Cl)c(Cl)c2)CC1	-1.3	69.3*	-0.119	1.28	-0.504
CC(=O)NC1(C(F)(F)F)C(=O)Nc2c1c(=O)n(C)c(=O)n2C (stereo not given)	-4.8	0.8	-0.108	0.263	0.223
